Source: the RNAGym collection of RNA variant scans (doi:10.1126/science.aae0568)
Fewer inactive variants are shown than the library holds.

B1: tRNA (parent)
chain: GUUCCGUUGGCGUAAUGGUAACGCGUCUCCCUCCUAAGGAGAAGACUGCGGGUUCGAGUCCCGUACGGAACG

Variants of: B1
Test: yeast fitness relative to wild type (ratio to wild type); higher = fitter; tRNA-Arg(CCU), competitive growth, 37 C, YPD
Procedure, shortened: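 Amplicons of the tRNA-Arg(CCU) gene were sequenced, 100-nucleotide paired-end, from the start population and from each end population of a pooled yeast competition. The competition, in six parallel replicates, lasted 24 hours in YPD at 37°C. Fitness relative to wild type was calculated from changes in genotype frequencies. Genotypes had to have ≥ 100 starting reads, and estimates < 0.5 were set to 0.5.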

Going from GUUCCGUUGGAGUAGUGGUAACGCGUCUCCAUCCUAAGGAGAAGACUGCGGGUUCGAGUACCGUACGGAACG to GUUCCGUUGGCGUGAUGGUAACGUGUCUCCCUCCUAAGGAGAAGACUGCGGGUUCGAGUCCCGUACGGAACG, the yeast fitness rises from ≤ 0.5 to 0.784.

Going from GUUCCGUUGGCGUAAUGGUAACGCGUCUCCCUCCUAAGGAGAAGACUGCGGGAUCGGGUCCCGUACGGAACG to GUUCCGUUGGCGUGCUGGUAACGCGUCUCCCUCCUAAGGAGAAGACUGCGGGUUCGAGUCCCGUACUGAACG, the yeast fitness rises from 0.556 to 0.62.

First: GUUCCGUUGGCGUAAUGGUAACGCGUCUCCCUCCUGAGGAGAAGGCUGCGGGUUCGAGUCCCGUUCUGAACG
Second: GUUGCGUAGGCGUAAUGCUAACGCGUCUCCCACCUAAGGAGAAGACCGCGGGUUCGAGUCCCGUACGGAACG
The yeast fitness of the first is lower: ≤ 0.5 for the first, 0.574 for the second.

Going from GUUCUGUUGGCGUAAUGCUAACGCGUCCCCCUCCUAAGGAGAAGACUGCGGGUUCGAGUCCCAUACGGAACG to GUUGCGUUGGCGUAAUGGUAACACGUCUGCCUCCUACGGAGAAGACUGCGGGUUCGAGUGCCGUACGGAACG, the yeast fitness rises from ≤ 0.5 to 0.808.

First: GUUCCGUUGGCGUCAUGGUAACGCGUCUCCCUCCUAAGGCCAAGACUGUGGGUUAGAGUCCCGUACGGAUCG
Second: GUUCCGUUGGCGUAAUGGUAACGCGUCUCUGUCCUAAGGAGACGACUGCGAGUUCGAGUCCCGUACGGAACG
The yeast fitness of the first is lower: ≤ 0.5 for the first, 0.565 for the second.

Compared with GUGCCGUUGGCGUAAUGGUAACGCGUCUCCCUCCUAAGGAGAAGACCGCGGGUUCGAGUCCCGUACGGAACG, GUUCUGUUGGCGUAAUGGUAACGGGUCUCCGUCCUAAGGAGAAGACUGCGGGUUCGAGUCGCGUACGGAACG is lower in yeast fitness: 0.901 for the first, ≤ 0.5 for the second.

Compared with GUUCCGUUGGCGUAAUGGUAACGCGUCUCCCUCCUAAGGAGAAGACUGCGGGUUCGAGUCCCAUACGAAACG, GUUCCAUUGGCGUAAUGGUAACGCGUCUCCCUCCUAAGGAGAAGACUGCGGGUUGGAGUCCCGUACGGAACG is lower in yeast fitness: 0.843 for the first, 0.656 for the second.

Compared with GUUCCGUUGGCGUAAUGGUAACGCGGCUCCCUCCUAAGGAGAAGAUUGCGGGUUCGAGUCCCGUACGGAACG, GUUCCGUUCGCGUAAUGGUAACGUGUCUCGCUCCUAAGGAGAAGACUGCGGGUUCGAGUCCCGUACGGAACG is lower in yeast fitness: 1.01 for the first, ≤ 0.5 for the second.

First: GUUUGGUUGGAGUAAUGGUAACGCGUCUCCCUCCUAAGGAGAAGACUGCGGGUUCGAGUCCCGUAAGGAACG
Second: GUACCGUUGGCGUAAUGGUAACGCGUCUCUCUCCUAAGGAGGAGACUGCGGGUUCGAGUCCCGUACGGAACG
The yeast fitness of the first is lower: ≤ 0.5 for the first, 0.757 for the second.

GUUCCGUAGGCGUAAUGGUAACGCGUCUCUCUCCUAAGGAGAAGACUGCGGGUUCGACUCCCGUACGGAACG and GUUCCGUUGGCGUCAUGGUAACGCGUCUCCCUCCUAGGGAGAAGACUGGGGGUUCGAGUCCCGUACGGAACG cannot be ordered by yeast fitness: ≤ 0.5 for the first, ≤ 0.5 for the second.

Compared with GUUCCGUUGGCGUAAUGGUAACGCGUCUCCCUCUUACGGAGAAGACUGCGGGUUCGAGUCCCAUACGGAACG, GUUCCGUUGGUGUAAUGGUAACGCGUCUCCCUCCUAAGGAGAAGACUGCGGGUUCGCGUCCCGUACGGAACG is higher in yeast fitness: ≤ 0.5 for the first, 0.622 for the second.

Compared with GUUCCGUUGGCGUAAUGGCAACGCGUCUCCCUCCUAAGGAAAAGACUGCGGGUUCGAGUCCCGUACGGAACG, GUUCGGUUGGCGUAAUGGUUACGCAUCUCCCUCCUAAGGAAAAGACUGCGGGUUGGAGUCCCGUACGGAACG is lower in yeast fitness: 0.899 for the first, ≤ 0.5 for the second.

First: GUUACGUUGGCGUAAUGGUAACGCGUCUCCUUCCUAAGGAGAAGACUGCGGGUUCGAGUCCCGUACGGAACG
Second: GUUCCGUUAGAGUAAUGGUAACGCGUCUCCCUCGUGAGGAGAAGACUGCGGGUUCGAGUCCCGUCCGGAACG
The yeast fitness of the first is higher: 0.864 for the first, ≤ 0.5 for the second.

GUUCCGUUGGCGUAAUGGUAACGCGUCUCCCUCCUCAGGAGAAGACUGCGGGGUCGAGUCCCGUACGGAACG and GUUCCGUUGGCGUAUUGGUAAGGCGUCUCCUUCCUAAGGAGAAGACUGCGGGUUCGAGUCCCGAACGCAUCG cannot be ordered by yeast fitness: ≤ 0.5 for the first, ≤ 0.5 for the second.

Compared with GUUCCGUUGGUGUAAUGGUAACGCGUCUCCCUCCUAAGGAGAAGACUGCGGGUACGAGUCCCGUACGGAACG, GUUCCGUUGGAGUAAUGGUCACGCGUCUUCCUCCUAAGGAGAAGACUGCGGGUUCGAGUCCCGUACGGAACG is lower in yeast fitness: 0.733 for the first, 0.564 for the second.

Compared with GUUCCCUUGGCGUAGUGGUAACGCGUCUCCCUCCUAAGGAGAAGACUGCGAGUUCGAGUCCCGUACGGAACG, GUUCCGUCGGCGUAAUGGUAACGCGUCUCCCUCCUAAGGAGAAGACUGCGGGUCCGAGUCCCGUACGGAACG is higher in yeast fitness: ≤ 0.5 for the first, 0.915 for the second.

GUUCCGUUGGCGUUAUGGUAACGCGUUUCCCUCCUAAGGAGAAGACUGCGGGUUGGAGUCCCGUACGCAACG and GUUCCGUUGGCGUAAGGGUAACGCGUGUCCCUCCUAAGGAGAAGACUGAGGGUUCGAGUACCGUACGGAACG cannot be ordered by yeast fitness: ≤ 0.5 for the first, ≤ 0.5 for the second.

First: GUUCCGUUGGCGUGAUGGUAGCGCGUCUCCCUCCUAAGGAGAAGACUGCGGGCUCGCGUCCCGUACGGUACG
Second: GUUCCGUUGGCGUAAUGGUAACGCGUCUCCCUCCUAAGGAGGAGACCGCGGGUUCGAGUCCCGUACGGAACG
The yeast fitness of the first is lower: ≤ 0.5 for the first, 0.959 for the second.

Going from GUUCCGUUGGCGUAAUGGUAACGCAUCUCCCUCCUAAGGAAAAGACUGCGGGUUCGAGUCCCGUACGGACCG to GUUCCGUUGGCGUAAUGGUAUCGCGUCUCCCUCCAAAGGAGAAAACUGCGGGUUCGAGUCCCGUACGGAACG, the yeast fitness falls from 0.714 to ≤ 0.5.
